Experimental findings from ChEMBL document CHEMBL4346682 (Eur J Med Chem, 2019) are described below.

One test deals with L1210. Nature of the test: Antiproliferative activity against mouse L1210 cells measured after 96 hrs by Coulter counter method. Type of test: functional, cell-based. Conditions: L1210, 96 h. Put shortly: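 L1210 suspension cells seeded at 60,000 cells/well with a range of compound concentrations, grown 96 h, counted in a Coulter counter. IC50 is the concentration reducing proliferation by 50%, mean ± SD of three independent experiments.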

The target of another test is Tubulin (Homo sapiens) (UniProt P68371+Q9H4B7+P0DPH7+P68366+Q13509+Q71U36+P04350+Q3ZCM7+P07437+P68363+Q9BQE3+Q6PEY2+Q13885+Q9BVA1+Q9BUF5). Nature of the test: Inhibition of human tubulin polymerization assessed as induction of tubulin polymerization destabilization at 30 uM by turbidimetric assay.
Another test relates to CCRF-CEM. Nature of the test: Antiproliferative activity against human CEM cells measured after 96 hrs by Coulter counter method. The format is functional, cell-based. The procedure, abridged: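 CEM suspension cells seeded at 60,000 cells/well with a range of compound concentrations, grown 96 h, then counted. Medium is DMEM with 10% FBS, 0.01 M Hepes and 1 mM sodium pyruvate, 37 °C, 5% CO2.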

In the next test the target is Tubulin (Bos taurus) (UniProt Q6B856+Q862L2+Q862F3). Nature of the test: Binding affinity to calf brain tubulin assessed as binding constant incubated for 30 mins in presence of R-PT by fluorescence based method. Put shortly:
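Competition assay with calf brain tubulin. A premixed 0.2 µM R-PT plus 0.2 µM tubulin sample was exposed to ligand at 0–70 µM in 10 mM sodium phosphate, 0.1 mM GTP, pH 7.0, incubated 30 min at 25 °C. Fluorescence read at 456 nm (excitation 374 nm). Kb fitted by competition analysis, mean of three experiments ± StdError.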

Test [1] deals with HMEC-1. Put plainly: Antiproliferative activity against human HMEC1 cells measured after 4 days by Coulter counter method. The format is functional, cell-based. Conditions: HMEC-1, 96 h.
For test [2], the system named is HeLa. Nature of the test: Antiproliferative activity against human HeLa cells measured after 3 days by Coulter counter method. The format is functional, cell-based. Conditions: 72 h.
The subject of test [3] is HeLa. Put plainly: Cell cycle arrest in human HeLa cells assessed as accumulation at G2/M phase at 0.08 uM measured after 24 hrs by DAPI staining based HCS analysis. The format is functional.
Test [4] has as its system HeLa. Put plainly: Cell cycle arrest in human HeLa cells assessed as accumulation at G2/M phase at 0.016 uM measured after 24 hrs by DAPI staining based HCS analysis. The format is functional.
Test [5] deals with HMEC-1. Put plainly: Vascular disrupting activity in human HMEC1 cells at 0.4 uM after 90 mins. Type of test: functional, cell-based. The procedure, abridged:
(§1)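 HMEC-1 seeded at 60,000 cells/well on matrigel (10 mg/mL, gelled 30 min at 37 °C) in DMEM with 10% FCS. After 3 h at 37 °C, once tube-like networks formed, compound was added at 2, 0.4 or 0.08 µM. After 90 min, images taken at 100× and meshes, branching points and tube length quantified.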

The test system of test [6] is HeLa. Put plainly: Cell cycle arrest in human HeLa cells assessed as accumulation at G2/M phase at 2 uM measured after 24 hrs by DAPI staining based HCS analysis. The format is functional.
For test [7], the system named is HMEC-1. Nature of the test: Vascular disrupting activity in human HMEC1 cells at 0.08 to 2 uM after 90 mins. The format is functional, cell-based. The procedure, abridged:
as §1

For test [8], the system named is HMEC-1. Put plainly: Cell cycle arrest in human HMEC1 cells assessed as accumulation at G2/M phase at 0.4 uM measured after 24 hrs by propidium iodide based FACSCalibur flow cytometry. Type of test: functional. Put shortly: (§2)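 HMEC-1 seeded at 125,000 cells/well in DMEM with 10% FBS and exposed to compound after 24 h. After another 24 h, DNA was stained with propidium iodide and analysed by flow cytometry within 3 h. Debris and clumps were gated out, and sub-G1, G1, S and G2/M fractions estimated with region markers.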
(In general: In flow cytometry, cells or beads pass a laser one at a time.)

Test [9] deals with HeLa. Put plainly: Cell cycle arrest in human HeLa cells assessed as accumulation at G2/M phase at 0.4 uM measured after 24 hrs by DAPI staining based HCS analysis. The format is functional.
Test [10] concerns HMEC-1. Nature of the test: Cell cycle arrest in human HMEC1 cells assessed as accumulation at G2/M phase at 0.08 uM measured after 24 hrs by propidium iodide based FACSCalibur flow cytometry. The format is functional. The procedure, abridged:
as §2

The source made the active and inactive calls. The calls are words filed in the database; no cut-off is given here.

Take `COc1ccc(/C=C\c2cc(OC)c(OC)c(OC)c2)cc1OP(=O)(O)O` [FOSBRETABULIN DISODIUM]: in the test on L1210, the IC50 (in general, the concentration that inhibits the measured activity by half) was found to be 13 nM.
In the case of `COc1cccc(Oc2ccccc2NC(C)=C2C(=O)CC(c3ccccc3)CC2=O)c1` (stereo unspecified), the result at Tubulin (Homo sapiens) was Active. Also, the concentration for half-maximal inhibition (IC50) stood at 41 nM in the test with CCRF-CEM, 59 nM with HMEC-1 [1], 58 nM with L1210 and 93 nM with HeLa [2]. Besides, at Tubulin (Bos taurus), the Kb came out at 15.7 ×10⁶ /M.
Consider `COc1cc(Oc2ccccc2NC(C)=C2C(=O)CC(c3ccccc3)CC2=O)ccc1N` (stereo unspecified), for which the outcome in the test on HeLa [3], at Tubulin (Homo sapiens), with HeLa [4], with HMEC-1 [5], in the test on HeLa [6] and in the test on HMEC-1 [8] was Active. In addition, the outcome in the test with HeLa [9] was Active. Moreover, the 50% inhibitory concentration (IC50) was 12 nM in the test on CCRF-CEM, 29 nM in the test on HMEC-1 [1], 26 nM with L1210 and 33 nM in the test on HeLa [2]. The Kb at Tubulin (Bos taurus) was determined as 18.1 ×10⁶ /M. Further, the Activity result with HMEC-1 [7] was “Dose-dependent effect”.
For `COc1ccc(Oc2ccccc2NC(C)=C2C(=O)CC(c3ccccc3)CC2=O)cc1OC` (stereo unspecified), the result at Tubulin (Homo sapiens) was Active. Besides, the half-inhibitory concentration (IC50) with CCRF-CEM worked out at 160 nM; in the test on HMEC-1 [1] it was 140 nM; with L1210, 65 nM; in the test on HeLa [2] it was 54 nM. On Tubulin (Bos taurus), the Kb came out at 2.24 ×10⁶ /M.
In the case of `CC(Nc1ccccc1Oc1ccc(Cl)cc1)=C1C(=O)CC(c2ccccc2)CC1=O` (stereo unspecified), the IC50 in the test with CCRF-CEM was found to be 190 nM; in the test on HMEC-1 [1], 260 nM; with L1210, 250 nM; in the test with HeLa [2], 500 nM.
Turning to `CC(Nc1ccccc1Oc1ccc(C(C)O)cc1)=C1C(=O)CC(c2ccccc2)CC1=O` (stereo unspecified), on Tubulin (Homo sapiens), the result was Active. Besides, the half-maximal inhibitory concentration (IC50) with CCRF-CEM is 120 nM; in the test on HMEC-1 [1], 140 nM; in the test with L1210, 58 nM; in the test on HeLa [2], 75 nM. In addition, the Kb on Tubulin (Bos taurus) stood at 3.13 ×10⁶ /M.
Turning to `CC(Nc1ccccc1Oc1ccccc1)=C1C(=O)CC(c2ccccc2)CC1=O` (stereo unspecified), at Tubulin (Homo sapiens), the result was Active. The IC50 is 170 nM in the test with CCRF-CEM, 160 nM in the test on HMEC-1 [1], 86 nM in the test with L1210 and 79 nM in the test on HeLa [2]. Moreover, at Tubulin (Bos taurus), the Kb worked out at 6.46 ×10⁶ /M.
Regarding `CCOc1ccccc1NC(C)=C1C(=O)CC(c2ccccc2)CC1=O` (stereo unspecified), the result on Tubulin (Homo sapiens) was Active. The half-maximal inhibitory concentration (IC50) in the test on CCRF-CEM amounted to 190 nM; with HMEC-1 [1], 100 nM; with L1210 it was 190 nM; in the test with HeLa [2], 180 nM. In addition, the Kb on Tubulin (Bos taurus) came to 13 ×10⁶ /M.
Turning to `COc1ccc(Oc2ccccc2NC(C)=C2C(=O)CC(c3ccccc3)CC2=O)cc1` (stereo unspecified), on Tubulin (Homo sapiens), the result was Active. Further, the half-maximal inhibitory concentration (IC50) came out at 120 nM with CCRF-CEM, 83 nM with HMEC-1 [1], 140 nM with L1210 and 160 nM in the test with HeLa [2]. Also, the Kb on Tubulin (Bos taurus) turned out to be 5.23 ×10⁶ /M.
`CC(Nc1ccccc1Oc1cccc(F)c1)=C1C(=O)CC(c2ccccc2)CC1=O` (stereo unspecified): the IC50 with CCRF-CEM turned out to be 170 nM; in the test on HMEC-1 [1] it was 360 nM; in the test on L1210 it was 330 nM; with HeLa [2], 550 nM.
Turning to `COc1cc([C@@H]2c3cc4c(cc3[C@H](O)[C@H]3COC(=O)[C@H]23)OCO4)cc(OC)c1OC`, the result at Tubulin (Homo sapiens) was Active.
For the compound `CC(=O)c1ccc(Oc2ccccc2NC(C)=C2C(=O)CC(c3ccccc3)CC2=O)cc1` (stereo unspecified), the IC50 in the test on CCRF-CEM came out at 220 nM; in the test with HMEC-1 [1] it was 180 nM; in the test with L1210, 190 nM; with HeLa [2], 130 nM.
For the compound `CC(Nc1ccccc1Oc1cccc(N)c1)=C1C(=O)CC(c2ccccc2)CC1=O` (stereo unspecified), the outcome on Tubulin (Homo sapiens) was Active. Further, the half-inhibitory concentration (IC50) with CCRF-CEM was determined as 42 nM; in the test on HMEC-1 [1] it was 41 nM; in the test with L1210 it was 53 nM; in the test on HeLa [2], 82 nM. Also, at Tubulin (Bos taurus), the Kb is 5.56 ×10⁶ /M.
On to `CC(Nc1ccccc1Oc1ccc(N)cc1)=C1C(=O)CC(c2ccccc2)CC1=O` (stereo unspecified), for which the outcome in the test with HeLa [3], at Tubulin (Homo sapiens), with HMEC-1 [10], with HeLa [4], in the test on HMEC-1 [5] and in the test on HeLa [6] was Active. In addition, the outcome in the test with HeLa [9] was Active. Besides, the IC50 in the test on CCRF-CEM is 37 nM; with HMEC-1 [1], 47 nM; in the test on L1210 it was 40 nM; in the test on HeLa [2], 39 nM. Moreover, the Kb on Tubulin (Bos taurus) turned out to be 11.8 ×10⁶ /M. Moreover, the Activity entry with HMEC-1 [7] is “Dose-dependent effect”.
For the compound `COc1cc2c(c(OC)c1OC)-c1ccc(OC)c(=O)cc1[C@@H](NC(C)=O)CC2`, the result in the test on HeLa [3], in the test with HeLa [4], in the test on HeLa [6] and in the test with HeLa [9] was Active.
